# Results collected from several papers.
# Each line is one published result; the experiments were not run side by side.
# Target: Serine/threonine-protein kinase Nek6 (NEK6, Homo sapiens, UniProt Q9HC98)
Compound,test,setting,measurement,value
Cn1cc(-c2cccc(N3CCc4c(sc5c4CC(C)(C)C5)C3=O)c2CO)cc(Nc2ccncn2)c1=O,"enzyme activity, inhibitor",1 µM,inhibition,4%
COc1ncccc1-c1cnn2ccc(N3CCN(C(=O)OC(C)C)CC3)nc12,"binding, competition with immobilised ligand",1 µM,remaining binding,68%
N#CC1(c2ccccn2)CCN(Cc2cc(C(=O)O)c(=O)n3ccccc23)CC1,"cell-free assay, competition with immobilised ligand",1 µM,remaining binding,100%
O=C1Nc2ccc3ncsc3c2/C1=C/c1cnc[nH]1,"enzyme activity, inhibitor",0.5 µM,remaining activity,93.2%
Nc1ncc(-c2nc(N3CCOCC3)nc(N3CCOCC3)n2)c(C(F)F)n1,"binding, competition with immobilised ligand",10 µM,remaining binding,100%
Cn1cc(-c2cc(F)cc(N3CCn4c(cc5c4CCCC5)C3=O)c2CO)cc(Nc2ccc(N3CCN(C4COC4)CC3)cn2)c1=O,"enzyme activity, inhibitor",0.1 µM,inhibition,6%
O=c1[nH]c2ccccc2n1C1CCN(Cc2ccc(-c3[nH]c4cc5ncnc5cc4nc3-c3ccccc3)cc2)CC1,cell-free assay,0.5 µM,remaining signal,98.2%
Cc1nn(C)cc1-c1nc2c(N3CCN(Cc4ccc(Cl)cc4)CC3)c(Cl)cnc2[nH]1,"binding, competition with immobilised ligand",1 µM,remaining binding,100%
Cn1cncc1[C@](O)(COc1ccc(C#N)cc1-c1ccc(OC(F)(F)F)cc1)c1ccc(C#N)cc1,"cell-free assay, competition with immobilised ligand",1 µM,remaining binding,95%
COc1cc(Nc2ncc(F)c(Nc3ccc4c(n3)NC(=O)C(C)(C)O4)n2)cc(OC)c1OC,"binding, competition with immobilised ligand",10 µM,inhibition,100%
